In ChEMBL document CHEMBL1147338, “Production of an anti-allergic triterpene bryonolic acid, by plant cell cultures” (J Nat Prod, 1993):
Activity calls are given as the source filed them. The calls are words filed in the database; no cut-off is given here.

Experiments:
[1] = test system: Mus musculus; assay: Antiallergic activity in ip dosed ddY mouse assessed as inhibition of passive cutaneous anaphylaxis administered 15 mins before egg albumin challenge; format: functional; details: read-out: ID50 (the source's name)
How it was run: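 Passive cutaneous anaphylaxis: anti-egg-albumin antiserum injected into both ears 48 h before iv egg albumin plus Evans Blue. Intraperitoneal dosing 15 min before antigen; dye leakage per ear measured spectrophotometrically after 30 min. ID50 (mg/kg) given as dose giving 50% inhibition.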

[2] = test system: Mus musculus; assay: Antiallergic activity in po dosed ddY mouse assessed as inhibition of passive cutaneous anaphylaxis administered 30 mins before egg albumin challenge; format: functional; details: read-out: ID50 (the source's name)
How it was run: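 Passive cutaneous anaphylaxis in mice: ear sensitization with anti-egg-albumin antiserum 48 h before iv egg albumin with Evans Blue; oral dosing 30 min before antigen; ear dye leakage read spectrophotometrically 30 min after challenge.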

[3] = molecular target: T1, Aldo-keto reductase family 1 member D1 (Rattus norvegicus) (UniProt P31210); assay: Inhibition of rat liver 3-ketosteroid 5-beta-reductase
T1 sequence (whole entry): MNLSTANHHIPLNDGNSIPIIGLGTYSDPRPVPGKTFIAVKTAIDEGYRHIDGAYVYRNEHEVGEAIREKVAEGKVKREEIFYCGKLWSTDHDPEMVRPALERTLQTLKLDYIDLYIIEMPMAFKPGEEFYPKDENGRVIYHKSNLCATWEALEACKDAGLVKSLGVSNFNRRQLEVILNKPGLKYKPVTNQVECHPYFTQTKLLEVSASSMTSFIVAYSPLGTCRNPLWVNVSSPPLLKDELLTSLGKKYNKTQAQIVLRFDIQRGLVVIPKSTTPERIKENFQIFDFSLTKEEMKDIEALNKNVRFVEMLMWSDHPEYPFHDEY

[4] = test system: Mus musculus; assay: Antiallergic activity in ddY mouse assessed as inhibition picryl chloride-induced contact dermatitis at 30 mg/kg, po administered 3 hrs after picryl chloride challenge measured after 24 hrs
[5] = test system: Mus musculus; assay: Antiallergic activity in ddY mouse assessed as inhibition sheep erythrocytes-induced arthus reaction at 30 mg/kg, po administered 30 mins before induction of arthus reaction; format: functional
How it was run: (§1)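 Male ddY mice (4-week-old, 16–18 g) sensitized by iv sheep erythrocytes 19 and 5 days before Arthus reaction, induced by sc sheep erythrocytes into right paw. Oral dosing 30 min before induction; edema scored as right minus left paw thickness, expressed as % inhibition of control.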

[6] = test system: Mus musculus; assay: Antiallergic activity in ddY mouse assessed as inhibition picryl chloride-induced contact dermatitis at 150 mg/kg, po administered 3 hrs after picryl chloride challenge measured after 24 hrs
[7] = test system: Mus musculus; assay: Antiallergic activity in ddY mouse assessed as inhibition picryl chloride-induced contact dermatitis at 300 mg/kg, po administered 3 hrs after picryl chloride challenge measured after 24 hrs
[8] = test system: Mus musculus; assay: Antiallergic activity in ddY mouse assessed as inhibition sheep erythrocytes-induced arthus reaction at 300 mg/kg, po administered 30 mins before induction of arthus reaction; format: functional; how it was run: as §1
[9] = test system: Mus musculus; assay: Antiallergic activity in ddY mouse assessed as inhibition sheep erythrocytes-induced arthus reaction at 600 mg/kg, po administered 30 mins before induction of arthus reaction; format: functional; how it was run: as §1
[10] = test system: Mus musculus; assay: Antiallergic activity in ddY mouse assessed as inhibition picryl chloride-induced contact dermatitis at 75 mg/kg, po administered 3 hrs after picryl chloride challenge measured after 24 hrs
[11] = test system: Mus musculus; assay: Acute toxicity in ddY mouse at 4 g/kg, po; format: organism-based; details: in vivo, 4000 mg/kg
How it was run: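 Mice dosed orally at 4 g/kg; lethality recorded as the read-out for acute toxicity.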

**Q.** For COc1ccc(/C=C/C(=O)Nc2ccccc2C(=O)O)cc1OC [TRANILAST], which ED50 [1] is on record?
**A.** 152 mg/kg

**Q.** How did the ED50 [1] turn out when CC1(C)[C@@H](OC(=O)CCC(=O)[O-])CC[C@]2(C)C3=C(CC[C@@H]12)[C@@]1(C)CC[C@@]2(C)CC[C@@](C)(CO)C[C@H]2[C@]1(C)CC3.[K+] was run?
**A.** 50.3 mg/kg

**Q.** How did the ED50 [1] turn out when CC1(C)[C@@H](O)CC[C@]2(C)C3=C(CC[C@@H]12)[C@@]1(C)CC[C@@]2(C)CC[C@@](C)(COC(=O)CCC(=O)[O-])C[C@H]2[C@]1(C)CC3.[K+] was run?
**A.** > 400 mg/kg

**Q.** For CC1(C)[C@@H](OC(=O)c2ccccc2C(=O)[O-])CC[C@]2(C)C3=C(CC[C@@H]12)[C@@]1(C)CC[C@@]2(C)CC[C@@](C)(COC(=O)c4ccccc4C(=O)[O-])C[C@H]2[C@]1(C)CC3.[K+].[K+], which ED50 [1] is on record?
**A.** 41.4 mg/kg

**Q.** What about the ED50 [2] of the same compound?
**A.** 92.5 mg/kg

**Q.** CC1(C)[C@@H](O)CC[C@]2(C)[C@H]3C(=O)C=C4[C@@H]5C[C@@](C)(C(=O)O)CC[C@]5(C)CC[C@@]4(C)[C@]3(C)CC[C@@H]12 was tested. Which Activity [3] did it give?
**A.** Active

**Q.** Which results are given for C[C@]12C=CC(=O)C=C1CC[C@@H]1[C@@H]2[C@@H](O)C[C@@]2(C)[C@H]1CC[C@]2(O)C(=O)COC(=O)CCC(=O)O [PREDNISOLONE HEMISUCCINATE]?
**A.** inhibition in vivo at 30 mg/kg [4]: 41%; inhibition in vivo at 30 mg/kg [5]: 37.4%

**Q.** What does the source list for CC1(C)[C@@H](O)CC[C@]2(C)C3=C(CC[C@@H]12)[C@@]1(C)CC[C@@]2(C)CC[C@@](C)(C(=O)O)C[C@H]2[C@]1(C)CC3 [BRYONOLIC ACID]?
**A.** Activity [3]: inactive; ED50 [1]: 376 mg/kg

**Q.** How did the ED50 [1] turn out when CC1(C)[C@@H](OC(=O)CCC(=O)[O-])CC[C@]2(C)C3=CC[C@@]4(C)[C@@H]5C[C@](C)(C(=O)[O-])CC[C@]5(C)CC[C@]4(C)C3=CC[C@@H]12.[K+].[K+] was run?
**A.** 92.4 mg/kg

**Q.** For CC1(C)[C@@H](O)CC[C@]2(C)C3=C(CC[C@@H]12)[C@@]1(C)CC[C@@]2(C)CC[C@@](C)(CO)C[C@H]2[C@]1(C)CC3, which ED50 [1] is on record?
**A.** 315 mg/kg

**Q.** Which results are given for CC1(C)[C@@H](OC(=O)c2ccccc2C(=O)[O-])CC[C@]2(C)C3=C(CC[C@@H]12)[C@@]1(C)CC[C@@]2(C)CC[C@@](C)(C(=O)[O-])C[C@H]2[C@]1(C)CC3.[K+].[K+]?
**A.** ED50 [1]: 34.2 mg/kg; ED50 [2]: 172 mg/kg

**Q.** With CC1(C)[C@@H](OC(=O)CCC(=O)[O-])CC[C@]2(C)C3=C(CC[C@@H]12)[C@@]1(C)CC[C@@]2(C)CC[C@@](C)(COC(=O)CCC(=O)[O-])C[C@H]2[C@]1(C)CC3.[K+].[K+] as the compound, how does the ED50 [1] read?
**A.** 52.4 mg/kg

**Q.** How did the inhibition in vivo at 150 mg/kg [6] turn out when CC1(C)[C@@H](OC(=O)CCC(=O)[O-])CC[C@]2(C)C3=C(CC[C@@H]12)[C@@]1(C)CC[C@@]2(C)CC[C@@](C)(C(=O)[O-])C[C@H]2[C@]1(C)CC3.[K+].[K+] was run?
**A.** 40.7%

**Q.** And the inhibition in vivo at 300 mg/kg [7]?
**A.** 53%

**Q.** And the ED50 [1]?
**A.** 55.3 mg/kg

**Q.** And the inhibition in vivo at 300 mg/kg [8]?
**A.** 35.3%

**Q.** And the inhibition in vivo at 600 mg/kg [9]?
**A.** 62.4%

**Q.** What about the inhibition in vivo at 75 mg/kg [10] of the same compound?
**A.** 34%

**Q.** What about the Activity [11] of the same compound?
**A.** Non-toxic

**Q.** And the ED50 [2]?
**A.** 63.7 mg/kg
